# How the values were obtained:
# Rattus norvegicus [1] = organism: Rattus norvegicus; assay: Tested for the inhibition of bone resorption in neonatal rat long bones by measuring mean total resorption at 10 e -6 M (sd 4446); format: functional
# How it was run: (§1)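 Osteoclasts mechanically disaggregated from neonatal rat long bones into Hepes-buffered medium 199, settled 30 s, allowed to attach to bone slices (2.5 mm²) for 15 min at 37 °C, washed, then cultured overnight in 10% newborn calf serum in Hanks-buffered MEM with or without drug. Cells removed with 10% NaOCl, slices gold-coated, entire surface scanned by SEM for pit number, pit size and resorbed plan area. Student's t-test.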
# Rattus norvegicus [2] = organism: Rattus norvegicus; assay: Tested for the inhibition of bone resorption by measuring number of pits/slice at 10 e -8 M (sd 4.87); format: functional; how it was run: as §1
# Rattus norvegicus [3] = organism: Rattus norvegicus; assay: Tested for the inhibition of bone resorption by measuring mean pit size at 10 e -6 M (sd 963); format: functional; how it was run: as §1
# [4] = Tested for the inhibition of reversibility of hog gastric H+/K+-ATPase at 10 uM; format: functional, Sus scrofa, Stomach; set-up: scale not given: the % may be the effect or the level left
# Rattus norvegicus [5] = organism: Rattus norvegicus; assay: Tested for the inhibition of bone resorption by measuring mean pit size at 10 e -5 M (sd 1012); format: functional; how it was run: as §1
# [6] = Tested for the inhibition of reversibility of hog gastric H+/K+-ATPase at 0.05 uM (200-fold dilution after pre-incubation); format: functional, Sus scrofa, Stomach; set-up: scale not given: the % may be the effect or the level left
# Rattus norvegicus [7] = organism: Rattus norvegicus; assay: Tested for the inhibition of bone resorption by measuring number of pits/slice at 10 e -6 M (sd 3.87); format: functional; how it was run: as §1
# Rattus norvegicus [8] = organism: Rattus norvegicus; assay: Tested for the inhibition of bone resorption in neonatal rat long bones by measuring mean pit size at 10 e -8 M (sd 1498); format: functional; how it was run: as §1
# [9] = Tested for reversible inhibition against gastric H+/K+-ATPase isolated from porcine gastric microsomes; value ranges from […]; format: functional, Sus scrofa, Stomach
# Rattus norvegicus [10] = organism: Rattus norvegicus; assay: Tested for the inhibition of bone resorption by measuring number of pits/slice at 10 e -7 M (sd 3.53); format: functional; how it was run: as §1
# Rattus norvegicus [11] = organism: Rattus norvegicus; assay: Tested for inhibition of bone resorption by osteoclasts in a bone slice assay in rats at 10 e -7 M; format: functional; how it was run: as §1
# Rattus norvegicus [12] = organism: Rattus norvegicus; assay: Tested for the inhibition of bone resorption by measuring number of pits/slice at 10 e -5 M (sd 2.74); format: functional; how it was run: as §1
# Rattus norvegicus [13] = organism: Rattus norvegicus; assay: Tested for the inhibition of bone resorption in neonatal rat long bones by measuring mean total resorption at 10 e -7 M (sd 4081); format: functional; how it was run: as §1
# Rattus norvegicus [14] = organism: Rattus norvegicus; assay: Tested for the inhibition of bone resorption in neonatal rat long bones by measuring mean total resorption at 10 e -8 M (sd 7210); format: functional; how it was run: as §1
# Rattus norvegicus [15] = organism: Rattus norvegicus; assay: Tested for the inhibition of bone resorption by measuring mean total resorption at 10 e -5 M (sd 2675); format: functional; how it was run: as §1
# Rattus norvegicus [16] = organism: Rattus norvegicus; assay: Tested for the inhibition of bone resorption by measuring mean total resorption at 10 e -7 M (sd 4088); format: functional; how it was run: as §1
# [17] = Tested for reversible inhibition against gastric H+/K+-ATPase isolated from porcine gastric microsomes; value ranges from 3-10 uM; format: functional, Sus scrofa, Stomach
# Rattus norvegicus [18] = organism: Rattus norvegicus; assay: Tested for the inhibition of bone resorption by measuring mean pit size at 10 e -8 M (sd 1092); format: functional; how it was run: as §1
# Rattus norvegicus [19] = organism: Rattus norvegicus; assay: Tested for the inhibition of bone resorption by measuring number of pits/slice at 10 e -6 M (sd 3.46); format: functional; how it was run: as §1
# [20] = Tested for the inhibition of reversibility of hog gastric H+/K+-ATPase at 0.01 uM (200-fold dilution after pre-incubation); format: functional, Sus scrofa, Stomach; set-up: scale not given: the % may be the effect or the level left
# Rattus norvegicus [21] = organism: Rattus norvegicus; assay: Tested for inhibition of bone resorption by osteoclasts in a bone slice assay in rats at 10 e -5 M; format: functional; how it was run: as §1
# Rattus norvegicus [22] = organism: Rattus norvegicus; assay: Tested for the inhibition of bone resorption by measuring number of pits/slice at 10 e -8 M (sd 5.51); format: functional; how it was run: as §1
# Rattus norvegicus [23] = organism: Rattus norvegicus; assay: Tested for the inhibition of bone resorption by measuring mean pit size at 10 e -7 M (sd 1032); format: functional; how it was run: as §1
# Rattus norvegicus [24] = organism: Rattus norvegicus; assay: Tested for the inhibition of bone resorption by measuring mean total resorption at 10 e -8 M (sd 5079); format: functional; how it was run: as §1
# Rattus norvegicus [25] = organism: Rattus norvegicus; assay: Tested for the inhibition of bone resorption by measuring mean pit size at 10 e -6 M (sd 814); format: functional; how it was run: as §1
# Rattus norvegicus [26] = organism: Rattus norvegicus; assay: Tested for the inhibition of bone resorption by measuring mean pit size at 10 e -5 M (sd 562); format: functional; how it was run: as §1
# Rattus norvegicus [27] = organism: Rattus norvegicus; assay: Tested for the inhibition of bone resorption by measuring number of pits/slice at 10 e -5 M (sd 1.88); format: functional; how it was run: as §1
# [28] = Tested for the inhibition of reversibility of hog gastric H+/K+-ATPase at 2 uM; format: functional, Sus scrofa, Stomach; set-up: scale not given: the % may be the effect or the level left
# Rattus norvegicus [29] = organism: Rattus norvegicus; assay: Tested for the inhibition of bone resorption by measuring mean total resorption at 10 e -5 M (sd 1111); format: functional; how it was run: as §1
# Rattus norvegicus [30] = organism: Rattus norvegicus; assay: Tested for the inhibition of bone resorption by measuring mean total resorption at 10 e -6 M (sd 3349); format: functional; how it was run: as §1
# Rattus norvegicus [31] = organism: Rattus norvegicus; assay: Tested for the inhibition of bone resorption by measuring number of pits/slice at 10 e -7 M (sd 3.94); format: functional; how it was run: as §1
smiles,measurement,setting,value
CCOC(=O)CCC(=O)c1cnc2c(OC)cccc2c1Nc1ccccc1C,Mean total resorption,Rattus norvegicus [1],4040 um2
same,No. of pits/slice,Rattus norvegicus [2],5.89
same,Mean pit size,Rattus norvegicus [3],1190 µm²
same,Activity,[4],60%
same,Mean pit size,Rattus norvegicus [5],948 µm²
same,Activity,[6],100%
same,No. of pits/slice,Rattus norvegicus [7],3.39
same,Mean pit size,Rattus norvegicus [8],1450 µm²
same,IC50,[9],10 µM
same,No. of pits/slice,Rattus norvegicus [10],4.67
same,IC50,Rattus norvegicus [11],2 µM
same,No. of pits/slice,Rattus norvegicus [12],2.22
same,Mean total resorption,Rattus norvegicus [13],4790 um2
same,Mean total resorption,Rattus norvegicus [14],8400 um2
same,Mean total resorption,Rattus norvegicus [15],2040 um2
CCOC(=O)c1cnc2c(OC)cccc2c1Nc1ccccc1C,Mean total resorption,Rattus norvegicus [16],9060 um2
same,IC50,[17],3 µM
same,Mean pit size,Rattus norvegicus [18],926 µm²
same,No. of pits/slice,Rattus norvegicus [19],9.17
same,Activity,[20],90%
same,IC50,Rattus norvegicus [21],4 µM
same,No. of pits/slice,Rattus norvegicus [22],9.83
same,Mean pit size,Rattus norvegicus [23],919 µm²
same,Mean total resorption,Rattus norvegicus [24],8740 um2
same,Mean pit size,Rattus norvegicus [25],798 µm²
same,Mean pit size,Rattus norvegicus [26],477 µm²
same,No. of pits/slice,Rattus norvegicus [27],2.67
same,Activity,[28],66%
same,Mean total resorption,Rattus norvegicus [29],1270 um2
same,Mean total resorption,Rattus norvegicus [30],7300 um2
same,No. of pits/slice,Rattus norvegicus [31],9.5
